We go through 27 molecules from ChEMBL document CHEMBL1137789, “Synthesis, binding, and modeling studies of new cytisine derivatives, as ligands for neuronal nicotinic acetylcholine receptor subtypes” (J Med Chem, 2009).

What all share (format): cell membranes
For assay [1], the target named is Neuronal acetylcholine receptor subunit alpha-7 (Rattus norvegicus, UniProt Q05941). Kind of assay: Displacement of [125I]alpha-bungarotoxin from alpha7 nicotinic acetylcholine receptor in rat brain cortex membrane homogenates. In outline: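 Cortex membrane homogenates from 21-day-old rats in buffer A (Tris-HCl pH 7 with salts, PMSF). Compounds (10 pM-10 mM) preincubated 30 min at rt, then overnight at rt with 1 nM final [¹²⁵I]-α-bungarotoxin. Nonspecific: 1 μM unlabeled α-bungarotoxin. Filtration, γ counting. Ki fitted by LIGAND from three independent competition experiments; no inhibition up to 200 μM taken as Ki >100 μM.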

In assay [2] the target is T1, Neuronal acetylcholine receptor; alpha4/beta2 (Rattus norvegicus, UniProt P09483+P12390). Kind of assay: Displacement of (+/-)-[3H]epibatidine from alpha4beta2 nicotinic acetylcholine receptor in rat brain cortex membrane homogenates. In outline: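 Compounds (10 pM-10 mM) preincubated 30 min rt, then overnight at 4 °C with 0.005-0.1 nM final [³H]-epibatidine. Nonspecific: 100 nM epibatidine. Filtration, β counting. Ki by LIGAND fit of three independent experiments.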

Assay [3] addresses T1, Neuronal acetylcholine receptor; alpha4/beta2. Kind of assay: Displacement of [3H]cytisine from alpha4beta2 nicotinic acetylcholine receptor in rat brain cortex membrane homogenates. (Loss of bound radioactivity is the signal in a displacement assay; it reports binding, not function.)

Neuronal acetylcholine receptor subunit alpha-7, sequence (Q05941 whole entry): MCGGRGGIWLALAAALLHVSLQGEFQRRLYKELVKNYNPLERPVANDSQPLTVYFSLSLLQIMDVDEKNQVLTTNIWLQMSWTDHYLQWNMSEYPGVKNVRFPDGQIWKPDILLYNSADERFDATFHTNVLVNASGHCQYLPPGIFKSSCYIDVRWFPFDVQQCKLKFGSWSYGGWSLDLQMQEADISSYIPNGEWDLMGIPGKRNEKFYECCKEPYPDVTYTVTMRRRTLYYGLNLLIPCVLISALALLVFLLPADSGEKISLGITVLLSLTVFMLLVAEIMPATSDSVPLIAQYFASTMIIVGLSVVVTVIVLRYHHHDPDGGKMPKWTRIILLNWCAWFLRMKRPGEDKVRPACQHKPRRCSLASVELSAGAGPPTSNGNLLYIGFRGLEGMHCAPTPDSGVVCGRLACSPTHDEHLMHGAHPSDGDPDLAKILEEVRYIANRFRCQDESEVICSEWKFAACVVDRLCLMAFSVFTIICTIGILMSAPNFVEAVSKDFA
T1 sequence (P09483 whole entry): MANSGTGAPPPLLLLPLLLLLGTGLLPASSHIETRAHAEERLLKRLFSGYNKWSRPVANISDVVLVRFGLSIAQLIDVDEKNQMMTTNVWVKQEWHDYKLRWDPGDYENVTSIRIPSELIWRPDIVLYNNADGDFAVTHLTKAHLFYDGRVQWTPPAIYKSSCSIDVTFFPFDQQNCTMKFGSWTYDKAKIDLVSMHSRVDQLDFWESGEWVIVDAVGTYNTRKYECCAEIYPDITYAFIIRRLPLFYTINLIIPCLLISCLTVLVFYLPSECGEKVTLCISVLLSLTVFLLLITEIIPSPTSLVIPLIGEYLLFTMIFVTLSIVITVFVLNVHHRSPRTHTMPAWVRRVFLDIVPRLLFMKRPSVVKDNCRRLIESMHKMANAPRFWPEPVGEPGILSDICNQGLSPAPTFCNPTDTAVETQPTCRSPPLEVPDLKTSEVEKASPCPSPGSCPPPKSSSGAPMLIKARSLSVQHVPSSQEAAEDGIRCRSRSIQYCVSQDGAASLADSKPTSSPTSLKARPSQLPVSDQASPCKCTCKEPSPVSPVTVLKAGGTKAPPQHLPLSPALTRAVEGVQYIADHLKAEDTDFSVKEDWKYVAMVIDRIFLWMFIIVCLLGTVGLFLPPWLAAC
T1 sequence (P12390 whole entry): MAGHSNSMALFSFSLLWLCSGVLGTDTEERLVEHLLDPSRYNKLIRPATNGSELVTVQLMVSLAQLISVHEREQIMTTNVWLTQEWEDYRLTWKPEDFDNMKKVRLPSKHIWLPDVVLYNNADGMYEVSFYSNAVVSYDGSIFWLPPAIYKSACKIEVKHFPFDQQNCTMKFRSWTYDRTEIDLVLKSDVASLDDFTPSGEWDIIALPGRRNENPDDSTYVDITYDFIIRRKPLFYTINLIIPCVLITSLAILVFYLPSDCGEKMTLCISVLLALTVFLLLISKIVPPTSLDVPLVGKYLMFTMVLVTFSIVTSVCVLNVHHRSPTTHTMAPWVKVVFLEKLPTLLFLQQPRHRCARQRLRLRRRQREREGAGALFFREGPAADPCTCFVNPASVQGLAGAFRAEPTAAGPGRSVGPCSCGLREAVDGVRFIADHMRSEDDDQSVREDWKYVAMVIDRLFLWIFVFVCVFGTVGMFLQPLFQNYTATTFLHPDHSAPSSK

As a reminder, the Ki is the equilibrium dissociation constant of an inhibitor or competing ligand from its target. Read a low Ki as higher affinity. Consider `NC(=O)CCN1C[C@@H]2C[C@H](C1)c1cccc(=O)n1C2`, for which the inhibition constant (Ki) came out at 3.6 µM in assay [1] and 35 nM in assay [2].
`O=C(CN1C[C@@H]2C[C@H](C1)c1cccc(=O)n1C2)c1ccc(F)cc1`: the Ki in assay [2] is 409 nM; in assay [3], 172 nM.
As for `O=c1cccc2n1C[C@H]1C[C@@H]2CN(Cc2ccccc2)C1`, the Ki in assay [1] is above 50 µM; in assay [2], 850 nM; in assay [3], 1000 nM.
As to `O=c1cccc2n1C[C@H]1C[C@@H]2CN(CCCCc2ccccc2)C1`, the results for the Ki in assay [2] and in assay [3] were 3900 nM and 2220 nM, respectively.
Regarding `O=c1cccc2n1C[C@H]1C[C@@H]2CN(CCCc2ccc(F)cc2)C1`, the Ki is above 50 µM in assay [1], 5000 nM in assay [2] and 611 nM in assay [3].
`O=c1cccc2n1C[C@H]1C[C@@H]2CN(CCCc2cccnc2)C1`: the Ki is above 100 µM in assay [1] and 744 nM in assay [2].
Take `O=C(CCN1C[C@@H]2C[C@H](C1)c1cccc(=O)n1C2)c1ccccc1`: the Ki in assay [1] is 0.55 µM; in assay [2] it was 2.6 nM; in assay [3], 7.2 nM.
Take `O=c1cccc2n1C[C@H]1C[C@@H]2CN(CCc2ccc(F)cc2)C1`: the Ki in assay [1] was above 50 µM; in assay [2], 1300 nM.
For the molecule `O=C(CCCN1C[C@@H]2C[C@H](C1)c1cccc(=O)n1C2)c1ccc(F)cc1`, the Ki in assay [1] is above 50 µM; in assay [2] it was 965 nM; in assay [3], 670 nM.
Consider `O=c1cccc2n1C[C@@H]1CNC[C@H]2C1` [CYTISINICLINE], for which the Ki in assay [1] was 0.331 µM; in assay [2], 0.48 nM; in assay [3], 0.34 nM.
Take `O=C(CCN1C[C@@H]2C[C@H](C1)c1cccc(=O)n1C2)c1ccc(F)cc1`: the Ki in assay [1] turned out to be 0.433 µM; in assay [2], 5.3 nM; in assay [3] it was 13 nM.
For the molecule `CC(=O)CCN1C[C@@H]2C[C@H](C1)c1cccc(=O)n1C2`, the Ki turned out to be 1.24 µM in assay [1], 8.7 nM in assay [2] and 3.2 nM in assay [3].
As to `O=c1cccc2n1C[C@H]1C[C@@H]2CN(CCCCc2ccc(F)cc2)C1`, the Ki in assay [1] is above 50 µM; in assay [2], 13000 nM.
In the case of `NC(=O)CN1C[C@@H]2C[C@H](C1)c1cccc(=O)n1C2`, the Ki was above 50 µM in assay [1] and 7300 nM in assay [2].
`Cc1ccc(CCCN2C[C@@H]3C[C@H](C2)c2cccc(=O)n2C3)cc1`: the results for the Ki in assay [1] and in assay [2] were above 50 µM and 7200 nM, respectively.
Taken in the same sequence, the figures for `CC(=O)CCCN1C[C@@H]2C[C@H](C1)c1cccc(=O)n1C2` were above 50 µM and 757 nM.
On to `O=c1cccc2n1C[C@H]1C[C@@H]2CN(Cc2ccncc2)C1`, for which the Ki in assay [1] was above 100 µM; in assay [2], 675 nM.
Turning to `O=C(CCCN1C[C@@H]2C[C@H](C1)c1cccc(=O)n1C2)c1ccccc1`, the Ki is above 50 µM in assay [1] and 816 nM in assay [2].
For `O=c1cccc2n1C[C@H]1C[C@@H]2CN(Cc2ccc(F)cc2)C1`, the Ki worked out at 78.7 µM in assay [1], 330 nM in assay [2] and 183 nM in assay [3].
As for `O=C(CN1C[C@@H]2C[C@H](C1)c1cccc(=O)n1C2)c1ccccc1`, the inhibition constant Ki in assay [1] was 2.25 µM; in assay [2], 17 nM.
Consider `O=c1cccc2n1C[C@H]1C[C@@H]2CN(CCc2ccncc2)C1`, for which the Ki in assay [1] came to 4.2 µM; in assay [2], 7.2 nM.
Consider `O=c1cccc2n1C[C@H]1C[C@@H]2CN(CCCc2ccccc2)C1`, for which the Ki was 13 µM in assay [1], 63 nM in assay [2] and 42 nM in assay [3].
As to `O=c1cccc2n1C[C@H]1C[C@@H]2CN(Cc2cccnc2)C1`, the values for the Ki in assay [1] and in assay [2] were above 100 µM and 6600 nM, respectively.
Take `O=c1cccc2n1C[C@H]1C[C@@H]2CN(CCc2ccccc2)C1`: the Ki in assay [1] worked out at 25 µM; in assay [2], 28 nM; in assay [3], 78 nM.
Take `O=c1cccc2n1C[C@H]1C[C@@H]2CN(CCc2ccccn2)C1`: the Ki in assay [1] is above 100 µM; in assay [2], 941 nM.
For the molecule `CCCCCN1C[C@@H]2C[C@H](C1)c1cccc(=O)n1C2`, the Ki stood at 39.7 µM in assay [1], 332 nM in assay [2] and 43.5 nM in assay [3].
For `Cc1ccc(CCN2C[C@@H]3C[C@H](C2)c2cccc(=O)n2C3)cc1`, the figures for the Ki in assay [1] and in assay [2] were above 50 µM and 727 nM, respectively.
